pIC50: −log10 of the molar value. The source made the active and inactive calls. No cut-off for these calls is given here.
Assays:
[1] = system: Enterococcus faecium; assay: Antibacterial activity against chlorguanide triazine-resistant Streptococcus faecium ATCC 8043 assessed as reduction in growth; assay type: functional, organism-based
Summary of the method: (§1)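 Folate-requiring strains grown in medium with folic acid, 0.002 µg/ml for S. faecium and 0.001 µg/ml for L. casei; P. cerevisiae given folinic acid, 0.001 µg/ml. Resistant substrains came from serial transfer in rising chlorguanide triazine, and the most resistant were used. Compounds tested up to 1000 µg/ml, or 100 µg/ml when supply was limited. Growth read as Klett turbidity; IC50 is the µM concentration giving 50% growth inhibition.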

[2] = system: Escherichia coli; assay: Antibacterial activity against sensitive Escherichia coli ATCC 10536 assessed as reduction in growth in presence of p-aminobenzoic acid; assay type: functional, organism-based
Summary of the method: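 Reversal test. Drug inhibition was challenged with PABA in Sahyun et al. medium plus 0.6% acid-hydrolyzed casein. Growth read as turbidity on a Klett-Summerson colorimeter. Scored as reversal or nonreversal of the drug inhibition.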

[3] = system: Lacticaseibacillus casei; assay: Antibacterial activity against sensitive Lactobacillus casei ATCC 7469 assessed as reduction in growth in presence of 0.001 ug/ml folic acid; assay type: functional, organism-based
Summary of the method: (§2)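 Folate-requiring strains in the medium of the earlier assay method. Folic acid was 0.002 μg/ml for S. faecium and 0.001 μg/ml for L. casei. Turbidity read on a Klett-Summerson colorimeter. IC50 is the micromolar concentration reducing growth to 50% of control. Top concentration was 1000 μg/ml, or 100 μg/ml if supply was limited.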

[4] = system: Enterococcus faecium; assay: Fold increase in resistance, ratio of IC50 for chlorguanide triazine-resistant Streptococcus faecium ATCC 8043 to IC50 for sensitive Streptococcus faecium ATCC 8043; assay type: functional
Summary of the method: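 Resistant S. faecium substrain raised by serial transfer in increasing chlorguanide triazine. IC50 (µM, 50% growth inhibition by turbidity) was found for resistant and parent strains in folic acid (0.002 µg/ml) medium. Fold increase taken as IC50 resistant / IC50 sensitive.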

[5] = system: Enterococcus faecium; assay: Antibacterial activity against sensitive Streptococcus faecium ATCC 8043 assessed as reduction in growth; assay type: functional, organism-based; summary of the method: as §1
[6] = system: Lacticaseibacillus casei; assay: Fold increase in resistance, ratio of IC50 for chlorguanide triazine-resistant Lactobacillus casei ATCC 7469 to IC50 for sensitive Lactobacillus casei ATCC 7469; assay type: functional
Summary of the method: (§3)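 Resistant substrains were made by serial transfer in rising concentrations of cycloguanil, and the most resistant isolate of each organism was used. Both strains were assayed turbidimetrically under identical conditions. FIR = IC50 of the resistant strain divided by IC50 of the sensitive parent.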

[7] = system: Enterococcus faecium; assay: Antibacterial activity against sensitive Streptococcus faecium ATCC 8043 assessed as reduction in growth in presence of 0.002 ug/ml folic acid; assay type: functional, organism-based; summary of the method: as §2
[8] = Antibacterial activity against sensitive Pediococcus cerevisiae ATCC 808 assessed as reduction; assay type: functional
Summary of the method: (§4)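 P. cerevisiae grown with folinic acid at 0.001 μg/ml in the earlier-described medium. Turbidity read on a Klett-Summerson colorimeter. IC50 is the micromolar concentration reducing growth to 50% of control. Top concentration was 1000 μg/ml, or 100 μg/ml when supply was limited.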

[9] = system: Pediococcus; assay: Fold increase in resistance, ratio of IC50 for chlorguanide triazine-resistant Pediococcus cerevisiae ATCC 808 to IC50 for sensitive Pediococcus cerevisiae ATCC 808; assay type: functional; summary of the method: as §3
[10] = Antibacterial activity against chlorguanide triazine-resistant Pediococcus cerevisiae ATCC 808 assessed as reduction in growth; assay type: functional; summary of the method: as §1
[11] = system: Lacticaseibacillus casei; assay: Antibacterial activity against chlorguanide triazine-resistant Lactobacillus casei ATCC 7469 assessed as reduction in growth; assay type: functional, organism-based; summary of the method: as §1
[12] = system: Pediococcus; assay: Antibacterial activity against sensitive Pediococcus cerevisiae ATCC 808 assessed as reduction in growth in presence of 0.001 ug/ml folinic acid; assay type: functional; summary of the method: as §4
[13] = system: Escherichia coli; assay: Antibacterial activity against sensitive Escherichia coli ATCC 10536 assessed as reduction in growth; assay type: functional, organism-based
Summary of the method: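 Growth inhibition in Sahyun et al. medium plus 0.6% acid-hydrolyzed casein. Growth read as turbidity on a Klett-Summerson photoelectric colorimeter. IC50 is the micromolar concentration giving 50% growth inhibition. Top concentration was 1000 μg/ml, or 100 μg/ml when compound was limited.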

[14] = system: Lacticaseibacillus casei; assay: Antibacterial activity against sensitive Lactobacillus casei ATCC 7469 assessed as reduction; assay type: functional, organism-based; summary of the method: as §1
[15] = system: Plasmodium berghei; assay: Antimalarial activity against Plasmodium berghei infected in sc dosed mouse assessed as dose required to survivors for period of 60 days; assay type: functional
Summary of the method: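 Mice infected with a blood-induced P. berghei inoculum were given one subcutaneous dose in peanut oil. Survivors at 60 days counted as cured. The minimum curative dose is the lowest dose that cured any mouse.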

[16] = system: Plasmodium berghei; assay: Antimalarial activity against Plasmodium berghei infected in sc dosed mouse assessed as active dose required to increase of 100% in mean survival time; assay type: functional; conditions: read-out: MED
Summary of the method: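 Mice received a standard blood-induced P. berghei inoculum and were then treated with one subcutaneous dose of compound suspended in peanut oil. The minimum active dose is the lowest dose that raised mean survival time by 100%.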

[17] = system: Lacticaseibacillus casei; assay: Antibacterial activity against chlorguanide triazine-resistant Lactobacillus casei ATCC 7469 assessed as reduction in growth in presence of 0.001 ug/ml folic acid; assay type: functional, organism-based; summary of the method: as §1
[18] = system: Enterococcus faecium; assay: Antibacterial activity against chlorguanide triazine-resistant Streptococcus faecium ATCC 8043 assessed as reduction in growth in presence of 0.002 ug/ml folic acid; assay type: functional, organism-based; summary of the method: as §1

SMILES | pIC50 [1] | inhibition [2] | inhibition [3] | Ratio IC50 [4] | pIC50 [5] | Ratio IC50 [6] | inhibition [7] | pIC50 [8] | Ratio IC50 [9] | pIC50 [10] | pIC50 [11] | inhibition [12] | pIC50 [13] | pIC50 [14] | MCD [15] | minimal effective dose [16] | inhibition [17] | inhibition [18]
CCN(CC)CCNc1nc(Nc2ccc(Cl)c(Cl)c2)nc2ccccc12 | 4.21 | Active | Active | 2 | 4.51 | 0.4 | Active | 5.19 | 1 | 5.09 | 5.30 | Active | 4.96 | 4.92 | – | – | – | –
Nc1ccc(S(=O)(=O)c2ccc(N)cc2)cc1 [DAPSONE] | < 2.40 | inactive | Active | – | < 2.40 | 0.24 | – | 3.98 | >4 | < 3.40 | 4.12 | Active | 3.86 | 3.50 | 40 mg/kg | 20 mg/kg | – | –
CC1(C)N=C(N)N=C(N)N1OCc1ccc(Cl)c(Cl)c1 [CLOCIGUANIL] | 5.47 | Active | inactive | 3800 | 9.05 | 54 | inactive | 6.85 | 59 | 5.09 | 5.51 | inactive | 5.15 | 7.24 | 20 mg/kg | 2.5 mg/kg | – | –
NC1(C(=O)O)CCCC1 [CYCLOLEUCINE] | < 2.11 | – | – | – | < 2.11 | – | – | < 2.11 | – | – | < 2.11 | – | < 2.11 | < 2.11 | >640 mg/kg | > 640 mg/kg | – | –
COc1nccnc1NS(=O)(=O)c1ccc(N)cc1 [SULFALENE] | < 2.44 | inactive | – | – | < 2.44 | 1 | – | < 2.44 | – | – | 2.09 | – | 4.87 | 2.09 | 160 mg/kg | 40 mg/kg | – | –
Nc1nc(=O)c2c([nH]1)NCC(CCNc1ccc(C(=O)[O-])cc1)N2.[Na+] (configuration not stated) | 5.14 | – | inactive | 800 | 8.05 | 0.03 | inactive | < 2.54 | – | – | 6.70 | – | – | 5.22 | >640 mg/kg | > 640 mg/kg | inactive | inactive
Nc1ccc(S(=O)(=O)Nc2ncccn2)cc1 [SULFADIAZINE] | < 2.40 | inactive | – | – | < 2.40 | – | – | < 2.40 | – | – | < 2.40 | – | 4.92 | < 2.40 | 640 mg/kg | 160 mg/kg | – | –
COc1cc(NC(C)CCCN)c2ncccc2c1 (configuration not stated) [PRIMAQUINE] | 2.52 | – | Active | 3 | 2.92 | 2 | Active | 3.24 | 1 | 3.27 | 2.89 | Active | – | 3.20 | 160 mg/kg | 40 mg/kg | – | –
Cc1ccccc1-c1nc2c(N)nc(N)nc2nc1N | 3.91 | Active | inactive | 113 | 5.96 | 0.03 | inactive | 5.07 | 5 | 4.36 | 5.72 | inactive | 3.68 | 4.17 | 320 mg/kg | 40 mg/kg | – | –
CCN(CC)CCNc1nc(C(Cl)(Cl)Cl)nc2cc(Cl)ccc12 | 4.17 | Active | Active | 0.9 | 4.12 | 0.27 | Active | 4.49 | 1 | 4.46 | 5.10 | Active | 4.30 | 4.52 | 320 mg/kg | 160 mg/kg | – | –
CCN(CC)CCCC(C)Nc1ccnc2cc(Cl)ccc12 (configuration not stated) [CHLOROQUINE] | 2.12 | – | Active | 1 | 2.18 | 1 | Active | 2.60 | 1 | 2.60 | 2.22 | Active | – | 2.19 | 80 mg/kg | 20 mg/kg | – | –
CCc1ccc(N2C(N)=NC(N)=NC2(C)C)cc1 | < 3.46 | Active | inactive | >9700 | 7.44 | 11 | inactive | 4.37 | >8 | < 3.45 | 3.54 | inactive | 2.72 | 4.56 | >640 mg/kg | 320 mg/kg | inactive | –
CCOC(=O)c1cnc(S)nc1O | < 2.30 | – | Active | – | < 2.30 | 0.19 | – | < 2.30 | – | – | 3.24 | – | < 2.30 | 2.52 | 320 mg/kg | 40 mg/kg | – | –
Nc1nc(N)c2c(ccc3cc(Br)ccc32)n1 | 6.15 | Active | inactive | 117 | 8.22 | 0.06 | inactive | 7.40 | 7.5 | 6.52 | 7.22 | inactive | 5.32 | 6.00 | >640 mg/kg | 640 mg/kg | inactive | inactive
Nc1ccc(S(=O)(=O)Nc2nccs2)cc1 [SULFATHIAZOLE] | < 2.41 | inactive | – | – | < 2.41 | – | – | < 2.41 | – | – | < 2.41 | – | 5.11 | < 2.41 | 160 mg/kg | 40 mg/kg | – | –
O=C(NO)c1ccc(C(=O)NO)cc1 | < 2.30 | – | Active | 3 | 2.77 | 1 | Active | < 2.30 | – | – | 2.52 | – | < 2.30 | 2.59 | 640 mg/kg | 320 mg/kg | Active | Active

Reference: ChEMBL document CHEMBL3272032, “Antifolate studies. Activities of 40 potential antimalarial compounds against sensitive and chlorguanide triazine resistant strains of folate-requiring bacteria and Escherichia coli” (J Med Chem, 1977)
